Test results as given in ChEMBL document CHEMBL3526139, “Clinical pharmacokinetics, metabolism, and drug-drug interaction of carfilzomib” (Drug Metab Dispos, 2013).
pIC50: −log10 of the molar value.

Tests used:
[1] = Tmax in solid tumor patient at 2 mg, po administered as single dose followed by co-treatment with 27 mg/m2, iv carfilzomib over 2 to 10 mins on days 1, 2, 8, 9, 15 and 16 of single 28-day cycle measured on day 16; type: ADME, organism-based; details: human, in vivo
Method in brief: (§1)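 Oral midazolam 2 mg single dose on Day -7, then 2 mg given immediately after IV carfilzomib (27 mg/m2, 2–10 min infusion) on Days 1 and 16. Plasma sampled pre-dose and 5, 10, 30 min, 1–24 h post-midazolam. Midazolam measured by liquid-liquid extraction (methyl tert-butyl ether) and LC-MS/MS, range 0.100–100 ng/mL, d4-midazolam internal standard. Tmax derived noncompartmentally.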

[2] = AUC(last) in solid tumor patient at 2 mg, po administered as single dose measured on day 7; details: human, plasma
[3] = AUC(infinity) in solid tumor patient at 2 mg, po administered as single dose measured on day 7; details: human, plasma
[4] = Tmax in solid tumor patient at 2 mg, po administered as single dose followed by co-treatment with 27 mg/m2, iv carfilzomib over 2 to 10 mins on days 1, 2, 8, 9, 15 and 16 of single 28-day cycle measured on day 1; type: ADME, organism-based; details: human, in vivo; method in brief: as §1
[5] = Half life in solid tumor patient at 2 mg, po administered as single dose followed by co-treatment with 27 mg/m2, iv carfilzomib over 2 to 10 mins on days 1, 2, 8, 9, 15 and 16 of single 28-day cycle measured on day 1; details: human, in vivo
clinical [6] = details: human, plasma, po
clinical [7] = details: human, plasma, po; remark: listed apart in the source
clinical [8] = details: human, in vivo, po
clinical [9] = details: human, plasma, po, 2 mg
clinical [10] = details: human, in vivo, po; remark: listed apart in the source
clinical [11] = details: human, plasma, po; remark: listed apart in the source
clinical [12] = details: human, plasma, po; remark: listed apart in the source
clinical [13] = details: human, plasma, po; remark: listed apart in the source
clinical [14] = details: human, in vivo, po; remark: listed apart in the source
clinical [15] = details: human, plasma, po; remark: listed apart in the source
[16] = Drug excretion in urine of human patient with relapsed and refractory hematological malignancies treated intravenously with carfilzomib on days 1, 2, 8, 9, 15 and 16 of 28-day cycle over 2 to 10 mins by LC-MS/MS analysis; type: ADME; details: in vivo, iv
Plasma = test: Drug level in plasma of human patient with relapsed and refractory hematological malignancies treated intravenously with carfilzomib on days 1, 2, 8, 9, 15 and 16 of 28-day cycle over 2 to 10 mins by LC-MS/MS analysis; type: ADME; details: iv
Homo sapiens = test: Ratio of compound AUC (infinity) to carfilzomib AUC (infinity) in human multiple myeloma patient with normal renal function treated with carfilzomib at 15 mg/m'2, iv on days 1, 2, 8, 9, 15 and 16 of 28-day cycle over 2 to 10 mins by LC-MS/MS analysis; type: ADME, organism-based; details: in vivo
Cytochrome P450 3A = Cytochrome P450 3A (Homo sapiens, UniProt P08684+P20815+Q9HB55+P24462); test: Inhibition of CYP3A in human liver microsomes treated with […] up to 30 uM by LC-MS/MS analysis; type: ADME
Method in brief: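 Metabolites were tested for CYP3A inhibition in HLM at 0.04–30 µM, with or without a 30-min preincubation. Midazolam or testosterone substrate was used with a 5-min reaction and LC-MS/MS read-out.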

CYP3A [17] = molecular target: T1, CYP3A (Homo sapiens, UniProt P08684+P20815+P24462+Q9HB55); test: Inhibition of CYP3A in human liver microsomes treated with carfilzomib by LC-MS/MS analysis; type: ADME
CYP3A [18] = molecular target: T1, CYP3A; test: Time-dependent inhibition of CYP3A in human liver microsomes preincubated for 30 mins with carfilzomib by LC-MS/MS analysis; type: ADME; details: liver microsomes
Method in brief: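 Pooled HLM (16 donors) given carfilzomib 0.01–10 µM in duplicate at 37°C with a 30-min preincubation before probe substrate was added. Substrate was set near Km (testosterone Km 100 µM; midazolam Km 3.8 µM). Protein was 0.1 mg/mL, or 0.05 mg/mL with midazolam. Metabolite formation was read by LC-MS/MS after 5 min and expressed relative to 0.5% acetonitrile controls to give IC50.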

SMILES: Cc1ncc2n1-c1ccc(Cl)cc1C(c1ccccc1F)=NC2 [MIDAZOLAM]
- Tmax [1]: 0.8 h
- AUC(0-t) [2]: 49.8 ng·h/mL
- AUC(0-inf) [3]: 54.3 ng·h/mL
- Tmax [4]: 0.7 h
- half-life [5]: 6.3 h
- AUC(0-t) (clinical [6]): 48.4 ng·h/mL
- AUC(0-inf) (clinical [7]): 59.9 ng·h/mL
- half-life (clinical [8]): 5.5 h
- AUC(0-t) at 12 h (clinical [9]): 42.5 ng·h/mL
- Cmax (clinical [10]): 15.7 ng/mL
- AUC(0-t) (clinical [11]): 47.3 ng·h/mL
- AUC(0-t) (clinical [12]): 40.3 ng·h/mL
- AUC(0-inf) (clinical [13]): 51.5 ng·h/mL
- Cmax (clinical [14]): 16 ng/mL
- AUC(0-t) (clinical [15]): 48.4 ng·h/mL

SMILES: O=C(CN1CCOCC1)NC(CCc1ccccc1)C(=O)O (stereo not drawn)
- Drug excretion [16]: metabolite_detected
- Drug metabolism (Plasma): metabolite_detected
- Ratio (Homo sapiens): 1.2
- inhibition (INH) (Cytochrome P450 3A): Not Active

SMILES: CC(C)CC(NC(=O)C(CCc1ccccc1)NC(=O)CN1CCOCC1)C(=O)NC(Cc1ccccc1)C(=O)NC(CC(C)C)C(=O)C(C)(O)CO (stereo not drawn)
- Drug excretion [16]: metabolite_detected
- Drug metabolism (Plasma): metabolite_detected
- Ratio (Homo sapiens): 0.28
- pIC50 (CYP3A [17]): < 4.52
- IC50 at 30 min (CYP3A [18]): 1.8 µM

SMILES: CC(C)CC(NC(=O)C(CCc1ccccc1)NC(=O)CN1CCOCC1)C(=O)O (stereo not drawn)
- Drug excretion [16]: metabolite_detected
- Drug metabolism (Plasma): metabolite_detected
- Ratio (Homo sapiens): 0.11
- inhibition (INH) (Cytochrome P450 3A): Not Active
